Measured values as given in ChEMBL document CHEMBL1124567, “2,4-Diamino-5-benzylpyrimidines and analogues as antibacterial agents. 11. Quinolylmethyl analogues with basic substituents conveying specificity” (J Med Chem, 1989).
≈ marks a conversion by molar mass, not a printed value.

Experiments:
[1] = Dissociation constant of compound at 25 degree C; assay type: physicochemical
Klebsiella pneumoniae = assay: Comparative in vitro antibacterial activity of compound with trimethoprim against Klebsiella pneumoniae CN3632; assay type: functional
How it was run: (§1)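 Activity is expressed relative to trimethoprim as the reference, with values above 1 meaning lower activity than the reference. Dilutions were threefold (1:3), and a difference of ± one dilution was not treated as significant.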

Pasteurella multocida = assay: Comparative in vitro antibacterial activity of compound with trimethoprim against Pasteurella multocida ATCC 6587; assay type: functional; how it was run: as §1
Citrobacter freundii = assay: Comparative in vitro antibacterial activity of compound with trimethoprim against Citrobacter freundii 2200/77; assay type: functional; how it was run: as §1
Proteus mirabilis = assay: Comparative in vitro antibacterial activity of compound with trimethoprim against Proteus mirabilis S2409; assay type: functional; how it was run: as §1
Streptococcus agalactiae = assay: Comparative in vitro antibacterial activity of compound with trimethoprim against Streptococcus agalactiae CN1143; assay type: functional; how it was run: as §1
[2] = Comparative in vitro antibacterial activity of compound with trimethoprim against Salmonella typhi CN512; assay type: functional, salmonella typhosa
How it was run: (§2)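 In vitro activity given as a ratio to trimethoprim, which is tested alongside; values above 1 mean lower activity than trimethoprim. Compounds were tested in serial 1:3 dilutions, and a difference of ±one dilution is treated as not significant.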

Shigella flexneri = assay: Comparative in vitro antibacterial activity of compound with trimethoprim against Shigella flexneri CN6007; assay type: functional; how it was run: as §1
[3] = tested on: Bordetella bronchiseptica; assay: Comparative in vitro antibacterial activity of compound with trimethoprim against Bordetella bronchiseptica CN385; assay type: functional; how it was run: as §1
Enterococcus faecalis = assay: Comparative in vitro antibacterial activity of compound with trimethoprim against Streptococcus faecalis CN478; assay type: functional; how it was run: as §1
Serratia marcescens = assay: Comparative in vitro antibacterial activity of compound with trimethoprim against Serratia marcescens CN2398; assay type: functional; how it was run: as §1
Vibrio cholerae = assay: Comparative in vitro antibacterial activity of compound with trimethoprim against Vibrio cholerae ATCC 14035; assay type: functional; how it was run: as §2
Escherichia coli = assay: Comparative in vitro antibacterial activity of compound with trimethoprim against Escherichia coli CN314; assay type: functional; how it was run: as §1
Streptococcus pyogenes = assay: Comparative in vitro antibacterial activity of compound with trimethoprim against Streptococcus pyogenes CN10; assay type: functional; how it was run: as §1
Proteus vulgaris = assay: Comparative in vitro antibacterial activity of compound with trimethoprim against Proteus vulgaris CN329; assay type: functional; how it was run: as §1
Salmonella typhimurium = assay: Comparative in vitro antibacterial activity of compound with trimethoprim against Salmonella Typhimurium S 8587; assay type: functional, Salmonella enterica subsp. enterica serovar Typhimurium; details: Salmonella enterica; how it was run: as §1
Staphylococcus aureus = assay: Comparative in vitro antibacterial activity of compound with trimethoprim against Staphylococcus aureus CN491; assay type: functional; how it was run: as §1
Klebsiella aerogenes = assay: Comparative in vitro antibacterial activity of compound with trimethoprim against Enterobacter aerogenes 2200/86; assay type: functional; how it was run: as §1
[4] = tested on: Mycolicibacterium smegmatis; assay: Comparative in vitro antibacterial activity of compound with trimethoprim against Mycobacterium smegmatis S 3254; assay type: functional; how it was run: as §1
Dihydrofolate reductase = molecular target: T1, Dihydrofolate reductase (Rattus norvegicus, UniProt Q920D2); assay: Inhibitory activity against Dihydrofolate reductase in rat liver; assay type: tissue-based; details: read-out: I50
T1 sequence (Q920D2 whole entry): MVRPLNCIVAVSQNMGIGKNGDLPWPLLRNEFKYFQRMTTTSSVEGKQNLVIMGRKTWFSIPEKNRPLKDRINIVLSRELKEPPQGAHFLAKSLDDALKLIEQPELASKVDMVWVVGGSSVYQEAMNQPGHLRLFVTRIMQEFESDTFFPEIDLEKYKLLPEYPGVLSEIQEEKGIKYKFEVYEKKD

[5] = Dissociation constent of compound at 20 degree C; assay type: ADME

For `COc1cc(Br)cc2c(N(C)C)cc(C)nc12`, the pKa [1] was 8.18.

`COc1ccc2ccccc2n1` showed a pKa [1] of 3.16.

`Cc1cc(N(C)C)nc2ccc(Cc3cnc(N)nc3N)cc12` showed an MIC (Klebsiella pneumoniae) of 10 µg/mL (≈ 32.4 µM), an MIC (Pasteurella multocida) of 1 µg/mL (≈ 3.24 µM) and an MIC (Citrobacter freundii) of 10 µg/mL (≈ 32.4 µM). For the same molecule, the MIC (Proteus mirabilis) was 3 µg/mL (≈ 9.73 µM), the MIC (Streptococcus agalactiae) was 10 µg/mL (≈ 32.4 µM) and the MIC [2] was 10 µg/mL (≈ 32.4 µM). The MIC (Shigella flexneri) was 10 µg/mL (≈ 32.4 µM), the MIC [3] was 10 µg/mL (≈ 32.4 µM) and the MIC (Enterococcus faecalis) was 3 µg/mL (≈ 9.73 µM). For the same molecule, the MIC (Serratia marcescens) was 3 µg/mL (≈ 9.73 µM), the MIC (Vibrio cholerae) was 1 µg/mL (≈ 3.24 µM) and the MIC (Escherichia coli) was 3 µg/mL (≈ 9.73 µM). The MIC (Streptococcus pyogenes) was 10 µg/mL (≈ 32.4 µM), the MIC (Proteus vulgaris) was 3 µg/mL (≈ 9.73 µM) and the MIC (Salmonella typhimurium) was 10 µg/mL (≈ 32.4 µM). The MIC (Staphylococcus aureus) was 3 µg/mL (≈ 9.73 µM), the MIC (Klebsiella aerogenes) was 3 µg/mL (≈ 9.73 µM) and the MIC [4] was 1 µg/mL (≈ 3.24 µM).

`COc1cccc2cccnc12` showed a pKa [1] of 4.99.

`COc1cc(C)c2ccc(Cc3cnc(N)nc3N)cc2n1` gave an MIC (Klebsiella pneumoniae) of 100 µg/mL (≈ 339 µM), an MIC (Pasteurella multocida) of 10 µg/mL (≈ 33.9 µM) and an MIC (Citrobacter freundii) of 100 µg/mL (≈ 339 µM). The MIC (Proteus mirabilis) was 30 µg/mL (≈ 102 µM), the IC50 (Dihydrofolate reductase) was 4.5 µM and the MIC (Streptococcus agalactiae) was 3 µg/mL (≈ 10.2 µM). It also gave an MIC [2] of 1000 µg/mL (≈ 3390 µM), an MIC (Shigella flexneri) of 300 µg/mL (≈ 1020 µM) and an MIC [3] greater than 100 µg/mL. The MIC (Enterococcus faecalis) was 3 µg/mL (≈ 10.2 µM), the MIC (Serratia marcescens) was greater than 100 µg/mL and the MIC (Vibrio cholerae) was 3 µg/mL (≈ 10.2 µM). For the same molecule, the MIC (Escherichia coli) was 300 µg/mL (≈ 1020 µM), the MIC (Streptococcus pyogenes) was 3 µg/mL (≈ 10.2 µM) and the MIC (Proteus vulgaris) was 30 µg/mL (≈ 102 µM). The MIC (Salmonella typhimurium) was 100 µg/mL (≈ 339 µM), the MIC (Staphylococcus aureus) was 10 µg/mL (≈ 33.9 µM) and the MIC (Klebsiella aerogenes) was 300 µg/mL (≈ 1020 µM). The MIC [4] was 3 µg/mL (≈ 10.2 µM).

For `Nc1ccnc2ccccc12` [QUINOLIN-4-AMINE], the pKa [5] was 9.13.

Work on `Cc1cc(N2CCOCC2)nc2cc(Cc3cnc(N)nc3N)ccc12` yielded an MIC (Klebsiella pneumoniae) of 300 µg/mL (≈ 856 µM), an MIC (Pasteurella multocida) of 300 µg/mL (≈ 856 µM) and an MIC (Citrobacter freundii) of 100 µg/mL (≈ 285 µM). It also gave an MIC (Proteus mirabilis) greater than 30 µg/mL, an IC50 (Dihydrofolate reductase) of 16 µM and an MIC (Streptococcus agalactiae) of 30 µg/mL (≈ 85.6 µM). The MIC [2] was 10000 µg/mL (≈ 28500 µM), the MIC (Shigella flexneri) was 1000 µg/mL (≈ 2850 µM) and the MIC [3] was greater than 100 µg/mL. For the same molecule, the MIC (Enterococcus faecalis) was 3 µg/mL (≈ 8.56 µM), the MIC (Serratia marcescens) was greater than 10 µg/mL and the MIC (Vibrio cholerae) was 10 µg/mL (≈ 28.5 µM). It also gave an MIC (Escherichia coli) of 300 µg/mL (≈ 856 µM), an MIC (Streptococcus pyogenes) of 10 µg/mL (≈ 28.5 µM) and an MIC (Proteus vulgaris) greater than 100 µg/mL. For the same molecule, the MIC (Salmonella typhimurium) was 1000 µg/mL (≈ 2850 µM), the MIC (Staphylococcus aureus) was 3 µg/mL (≈ 8.56 µM) and the MIC (Klebsiella aerogenes) was 300 µg/mL (≈ 856 µM). The MIC [4] was 3 µg/mL (≈ 8.56 µM).

Work on `Cc1cc(N2CCOCC2)nc2c(C)cc(Cc3cnc(N)nc3N)cc12` yielded an MIC (Klebsiella pneumoniae) of 10 µg/mL (≈ 27.4 µM), an MIC (Pasteurella multocida) of 10 µg/mL (≈ 27.4 µM) and an MIC (Citrobacter freundii) of 10 µg/mL (≈ 27.4 µM). The MIC (Proteus mirabilis) was 30 µg/mL (≈ 82.3 µM), the IC50 (Dihydrofolate reductase) was 410 µM and the MIC (Streptococcus agalactiae) was 0.3 µg/mL (≈ 0.823 µM). For the same molecule, the MIC [2] was 30 µg/mL (≈ 82.3 µM), the MIC (Shigella flexneri) was 30 µg/mL (≈ 82.3 µM) and the MIC [3] was 3 µg/mL (≈ 8.23 µM). The MIC (Enterococcus faecalis) was 0.3 µg/mL (≈ 0.823 µM), the MIC (Serratia marcescens) was 100 µg/mL (≈ 274 µM) and the MIC (Vibrio cholerae) was 3 µg/mL (≈ 8.23 µM). The MIC (Escherichia coli) was 30 µg/mL (≈ 82.3 µM), the MIC (Streptococcus pyogenes) was 1 µg/mL (≈ 2.74 µM) and the MIC (Proteus vulgaris) was 100 µg/mL (≈ 274 µM). It also gave an MIC (Salmonella typhimurium) of 30 µg/mL (≈ 82.3 µM), an MIC (Staphylococcus aureus) of 0.3 µg/mL (≈ 0.823 µM) and an MIC (Klebsiella aerogenes) of 30 µg/mL (≈ 82.3 µM). The MIC [4] was 3 µg/mL (≈ 8.23 µM).

Work on `COc1cc(C)nc2c(OC)cc(Br)cc12` yielded a pKa [1] of 6.39.
